Data set [1] concerns Trypanosoma cruzi. Nature of the data set: Antitrypanosomal activity against bloodstream forms of Trypanosoma cruzi infected in C3H/He mouse assessed as increase in mean survival time at 100 mg/kg, po bid administered through gavage starting 3 days post challenge for 5 successive days relative to control. The conditions noted are these: for survival at 100 mg/kg: Trypanosoma cruzi, po, 72 h. The format is functional. An outline of the steps:
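Male C3H/He mice infected ip with 2×10^3 bloodstream T. cruzi (Brazilian strain). Compound micronized to 0.5-2.0 μ and suspended in 0.9% NaCl, 1.0% Na carboxymethylcellulose, 0.5% Tween 80, 0.05% antifoam B; given at 100 mg/kg (0.01 ml/2 g) by gavage twice daily for 5 days from day 3 post-infection; groups of 7. Value is percent IMST over untreated controls; Student's t test.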

The test system of data set [2] is Mus musculus. Kind of data set: Toxicity in C3H/He mouse infected with bloodstream forms of Trypanosoma cruzi assessed as weight loss at 100 mg/kg, po bid administered through gavage starting 3 days post challenge for 5 successive days. The conditions noted are these: in vivo, 72 h. Set-up: dose 100 mg/kg, route oral. The format is organism-based. An outline of the steps: (§1)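 Male C3H/He mice were infected ip with 2×10^3 bloodstream forms of a Brazilian T. cruzi strain. Compounds were micronized to 0.5-2.0 μ and suspended in 0.9% NaCl, 1.0% Na-CMC, 0.5% Tween 80 and 0.05% antifoam B, dosed at 0.01 ml/2 g body weight. Groups of seven got 100 mg/kg by gavage twice daily for 5 days, starting day 3 postinfection, with untreated controls.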

For data set [3], the system named is Trypanosoma cruzi. Nature of the data set: Antitrypanosomal activity against bloodstream forms of Trypanosoma cruzi by in vitro assay. The format is functional. The conditions noted are these: for MIC: Trypanosoma cruzi. In a few lines: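 Serial dilution in liquid culture in Warren's medium. Read-outs are the minimum inhibitory concentration (MIC) and the minimum lethal concentration (MLC), both in μg/ml.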

The test system of data set [4] is Trypanosoma cruzi. Kind of data set: Antitrypanosomal activity against bloodstream forms of Trypanosoma cruzi infected in C3H/He mouse assessed as parasitologic cures at 100 mg/kg, po bid administered through gavage starting 3 days post challenge for 5 successive days relative to control. The format is functional, organism-based. More on the design: dose 100 mg/kg. In a few lines:
as §1

Data set [5] has as its system Mus musculus. Kind of data set: Toxicity in C3H/He mouse infected with bloodstream forms of Trypanosoma cruzi assessed as weight loss at 200 mg/kg, po qid administered 4 times a day through gavage starting 3 days post challenge for 5 successive days. The following applies: in vivo, 72 h.
The test system of data set [6] is Trypanosoma cruzi. Kind of data set: Antitrypanosomal activity against bloodstream forms of Trypanosoma cruzi infected in C3H/He mouse assessed as parasitologic cures at 200 mg/kg, po administered 4 times a day through gavage starting 3 days post challenge for 5 successive days relative to control. The format is functional, organism-based. Set-up: dose 200 mg/kg. In a few lines:
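Male C3H/He mice were infected ip with 2×10^3 bloodstream T. cruzi forms (Brazilian strain). Compound was given orally at 200 mg/kg four times daily for 5 days, then followed for parasitemia, survival and body weight.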

Data set [7] has as its system Trypanosoma cruzi. Kind of data set: Antitrypanosomal activity against bloodstream forms of Trypanosoma cruzi infected in C3H/He mouse assessed as increase in mean survival time at 100 mg/kg, ip bid starting 3 days post challenge for 5 successive days relative to control. The following applies: 72 h, route intraperitoneal. The format is functional. In a few lines: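 Infection: ip inoculation of 2×10^3 bloodstream forms of a Brazilian T. cruzi strain into male C3H/He mice. Compound given by intraperitoneal route, 100 mg/kg twice daily. Value is percent increase in mean survival time beyond untreated controls, taken from mortality records; significance by Student's t test.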

Values after ≈ are worked out from the molar mass of the structure shown. Active and inactive are the calls of the source.

By MIC is commonly meant the smallest concentration in the dilution series that meets the test's criterion for growth inhibition. Higher therefore signals weaker potency. For `O=[N+]([O-])c1ccc(/C=N/Nc2cc(Cl)nc3c(Cl)cnn23)o1`, the survival at 100 mg/kg in data set [1] stood at 14.6%. Besides, the Activity result in data set [2] is listed as “Non-toxic”. In data set [3], this compound gave an MLC of 10 µg/mL (≈ 29.3 µM) and an MIC of 10 µg/mL (≈ 29.3 µM).

For `Cc1cc(N/N=C/c2ccc([N+](=O)[O-])o2)n2nccc2n1`, the result in data set [4] and in data set [6] was inactive. Besides, the Activity entry was “Toxic” in data set [5] and “Non-toxic” in data set [2]. In addition, the survival at 100 mg/kg in data set [1] was 63.4%. In data set [3], the MLC stood at 10 µg/mL (≈ 34.9 µM). The compound further showed an MIC in data set [3] of 10 µg/mL (≈ 34.9 µM).

For the compound `Cc1cc(N/N=C/c2ccc([N+](=O)[O-])o2)n2ncc(S(=O)(=O)O)c2n1`, in data set [1], the survival at 100 mg/kg is 9%. Moreover, the Activity result in data set [2] is recorded as “Non-toxic”. For the same compound, in data set [3], the MLC came out at 100 µg/mL (≈ 273 µM) and the minimal inhibitory concentration (MIC) is more than 10 µg/mL.

On to `O=[N+]([O-])c1ccc(/C=N/Nc2ccnc3ccnn23)o1`, for which the survival at 100 mg/kg in data set [1] was less than 1%. The Activity entry in data set [2] is “Non-toxic”. Also, in data set [3], the MLC was determined as 10 µg/mL (≈ 36.7 µM) and the minimal inhibitory concentration (MIC) came out at 10 µg/mL (≈ 36.7 µM).

Consider `Cc1nc(N/N=C/c2ccc([N+](=O)[O-])o2)n2nc(-c3ccccc3)cc2n1`, for which the survival at 100 mg/kg in data set [1] was found to be 24.9%. Besides, in data set [3], the MLC came out at 3.2 µg/mL (≈ 8.81 µM) and the MIC stood at 1 µg/mL (≈ 2.75 µM).

For the compound `Cc1cc(N/N=C/c2ccc([N+](=O)[O-])o2)n2ncc(-c3ccccc3)c2n1`, the Activity entry in data set [2] is “Non-toxic”. In data set [3], this compound yielded an MLC of 1 µg/mL (≈ 2.76 µM) and an MIC of less than 1 µg/mL.

As for `Cc1cc(N/N=C/c2ccc([N+](=O)[O-])o2)n2ncc(-c3ccc(Cl)cc3)c2n1`, in data set [7], the survival at 100 mg/kg came out at 20.5%. In addition, in data set [2], the Activity entry was “Non-toxic”. In data set [3], this compound had an MLC of 3.2 µg/mL (≈ 8.06 µM) and an MIC of 1 µg/mL (≈ 2.52 µM).

In data set [3], `Cc1cc(N/N=C/c2ccc([N+](=O)[O-])o2)n2ccnc2n1` showed an MLC of more than 100 µg/mL and an MIC of more than 100 µg/mL.

For the compound `O=[N+]([O-])c1ccc(/C=N/Nc2cc(Cl)nc3nccn23)o1`, in data set [1], the survival at 100 mg/kg was determined as 4.4%. Further, in data set [3], the MLC worked out at 100 µg/mL (≈ 326 µM) and the MIC came to 10 µg/mL (≈ 32.6 µM).

For `CCOC(=O)c1cnn2c(N/N=C/c3ccc([N+](=O)[O-])o3)cc(C)nc12`, in data set [1], the survival at 100 mg/kg was 1.3%. Moreover, the Activity result in data set [2] is recorded as “Non-toxic”. In data set [3], the MLC came out at 10 µg/mL (≈ 27.9 µM) and it took 10 µg/mL (≈ 27.9 µM) to inhibit growth (MIC).

In the case of `Cc1cc(N/N=C/c2ccc([N+](=O)[O-])o2)n2ncnc2n1`, in data set [1], the survival at 100 mg/kg is 4.3%. In data set [3], this compound displayed an MLC of more than 100 µg/mL and a minimum inhibitory concentration (MIC) of more than 100 µg/mL.

Take `O=[N+]([O-])c1ccc(/C=N/Nc2cc(Cl)nc3ccnn23)o1`: the survival at 100 mg/kg in data set [1] came out at 36.3%. The Activity entry in data set [2] is “Non-toxic”. Besides, in data set [3], the MLC amounted to 1 µg/mL (≈ 3.26 µM) and the MIC is less than 1 µg/mL.

As to `Cc1cc(N/N=C/c2ccc([N+](=O)[O-])o2)n2ncc(Br)c2n1`, in data set [1], the survival at 100 mg/kg was determined as 21.9%. Besides, the Activity result in data set [2] is listed as “Non-toxic”. In addition, in data set [3], the MLC is more than 100 µg/mL and the minimum inhibitory concentration (MIC) was determined as 100 µg/mL (≈ 274 µM).

Consider `Cc1cc(N/N=C/c2ccc([N+](=O)[O-])o2)n2ncc(S(=O)(=O)[O-])c2n1.[Na+]`, for which the Survival in data set [1] amounted to 8.5%. In data set [2], the Activity result is recorded as “Non-toxic”. In data set [3], this compound yielded an MLC of more than 100 µg/mL and an MIC of more than 100 µg/mL.

For the origin of these results see ChEMBL document CHEMBL3272042, “Novel heterocyclic nitrofurfural hydrazones. In vivo antirypanosomal activity” (J Med Chem, 1976).
